Reference: ChEMBL document CHEMBL1687732, “Prevention of death in bacterium-infected mice by a synthetic antimicrobial peptide, L5, through activation of host immunity” (2009)
Calls of active or inactive are those of the source. The rule behind the calls is not given here. Non-standard residues stand in square brackets, D forms with d. Residues, ends and D or L forms follow the SMILES beside them.

Tests used:
Staphylococcus aureus [1] = assay: Antibacterial activity against Staphylococcus aureus Smith infected in ICR mouse assessed as survival rate at 100 ug, ip pretreated for 7 hrs before infection using 3 X 10^7 CFU inoculum measured on day 5; type: functional
Staphylococcus aureus [2] = assay: Antibacterial activity against Staphylococcus aureus Smith infected in ICR mouse assessed as survival rate at 100 ug, ip pretreated for 7 hrs before infection using 3 X 10^6 CFU inoculum measured on day 5; type: functional
Escherichia coli [3] = assay: Antibacterial activity against Escherichia coli EC14 infected in ICR mouse assessed as survival rate at 100 ug, ip pretreated for 7 hrs before infection using 2.5 X 10^4 CFU inoculum measured on day 5; type: functional
Escherichia coli [4] = assay: Antibacterial activity against Escherichia coli EC14 infected in ICR mouse assessed as survival rate at 100 ug, ip pretreated for 7 hrs before infection using 2.5 X 10^3 CFU inoculum measured on day 5; type: functional
Staphylococcus aureus [5] = assay: Antibacterial activity against Staphylococcus aureus Smith infected in ICR mouse assessed as survival rate at 100 ug, ip pretreated for 7 hrs before infection using 2 X 10^6 CFU inoculum measured on day 5 after bacterial infection; type: functional
Procedure, shortened: (§1)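 Five-week-old female ICR mice got peptide intraperitoneally in 500 μl Dulbecco's PBS with 2% DMSO; vehicle controls got PBS/2% DMSO. The minimum lethal bacterial dose was given intraperitoneally at set intervals: S. aureus Smith 2 × 10⁶, E. faecalis SR1004 1.7 × 10⁸, E. coli EC14 2.3 × 10⁴ CFU/mouse. Survival was scored on day 5 (4 or 8 mice/group; Fisher's exact test).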

Enterococcus faecalis [6] = assay: Antibacterial activity against Enterococcus faecalis SR1004 infected in ICR mouse assessed as survival rate at 100 ug, ip pretreated for 7 hrs before infection using 1.7 X 10^8 inoculum measured on day 5 after bacterial infection; type: functional; procedure, shortened: as §1
Escherichia coli [7] = assay: Antibacterial activity against Escherichia coli EC14 infected in ICR mouse assessed as survival rate at 100 ug, ip pretreated for 7 hrs before infection using 2.3 X 10^4 CFU inoculum measured on day 5 after bacterial infection; type: functional; procedure, shortened: as §1
Staphylococcus aureus [8] = assay: Antibacterial activity against Staphylococcus aureus Smith by broth microdilution method; type: functional
Procedure, shortened: (§2)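 MIC was determined by broth microdilution following NCCLS recommendations.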

Enterococcus faecalis [9] = assay: Antibacterial activity against Enterococcus faecalis SR1004 by broth microdilution method; type: functional; procedure, shortened: as §2
Escherichia coli [10] = assay: Antibacterial activity against Escherichia coli EC14 by broth microdilution method; type: functional; procedure, shortened: as §2
Staphylococcus aureus [11] = assay: Antibacterial activity against Staphylococcus aureus Smith infected in ICR mouse assessed as survival rate at 50 ug, ip treated 0.5 hrs after infection using 2 X 10^6 CFU inoculum measured on day 5 after bacterial infection; type: functional; procedure, shortened: as §1
Staphylococcus aureus [12] = assay: Antibacterial activity against Staphylococcus aureus Smith infected in ICR mouse assessed as survival rate at 50 ug, ip treated at the time of infection using 2 X 10^6 CFU inoculum measured on day 5 after bacterial infection; type: functional; procedure, shortened: as §1
Staphylococcus aureus [13] = assay: Antibacterial activity against Staphylococcus aureus Smith infected in ICR mouse assessed as survival rate at 50 ug, ip pretreated for 1 hr before infection using 2 X 10^6 CFU inoculum measured on day 5 after bacterial infection; type: functional; procedure, shortened: as §1
Staphylococcus aureus [14] = assay: Antibacterial activity against Staphylococcus aureus Smith infected in ICR mouse assessed as survival rate at 50 ug, ip pretreated for 3 hrs before infection using 2 X 10^6 CFU inoculum measured on day 5 after bacterial infection; type: functional; procedure, shortened: as §1
Staphylococcus aureus [15] = assay: Antibacterial activity against Staphylococcus aureus Smith infected in ICR mouse assessed as survival rate at 50 ug, ip pretreated for 7 hrs before infection using 2 X 10^6 CFU inoculum measured on day 5 after bacterial infection; type: functional; procedure, shortened: as §1
Staphylococcus aureus [16] = assay: Antibacterial activity against Staphylococcus aureus Smith infected in ICR mouse assessed as survival rate at 50 ug, ip pretreated for 24 hrs before infection using 2 X 10^6 CFU inoculum measured on day 5 after bacterial infection; type: functional; procedure, shortened: as §1
Staphylococcus aureus [17] = assay: Antibacterial activity against Staphylococcus aureus Smith infected in ICR mouse assessed as survival rate at 3.13 ug, ip pretreated for 7 hrs before infection using 2 X 10^6 CFU inoculum measured on day 5 after bacterial infection; type: functional; procedure, shortened: as §1
Staphylococcus aureus [18] = assay: Antibacterial activity against Staphylococcus aureus Smith infected in ICR mouse assessed as survival rate at 12.5 ug, ip pretreated for 7 hrs before infection using 2 X 10^6 CFU inoculum measured on day 5 after bacterial infection; type: functional; procedure, shortened: as §1
Staphylococcus aureus [19] = assay: Antibacterial activity against Staphylococcus aureus Smith infected in ICR mouse assessed as survival rate at 25 ug, ip pretreated for 7 hrs before infection using 2 X 10^6 CFU inoculum measured on day 5 after bacterial infection; type: functional; procedure, shortened: as §1
Mus musculus [20] = assay: Induction of ROS generation in intraperitoneally dosed ICR mouse abdominal cavity neutrophils after 7 hrs by lucigenin-dependent chemiluminescence method; type: functional, organism-based
Procedure, shortened: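 Peptide was injected intraperitoneally. After 7 h, peritoneal cells were collected by lavage with 5 ml cold saline, washed, and suspended at 2 × 10⁵ cells/ml in HEPES-buffered Hank's solution, pH 7.4. After 5 min at 37°C, lucigenin was added to 0.1 mM final. Chemiluminescence was read at 37°C in relative light units. The experiment was repeated and representative data shown.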

Mus musculus [21] = assay: Induction of neutrophil recruitment in intraperitoneally dosed ICR mouse abdominal cavity assessed as accumulation of neutrophils after 7 hrs using hematoxylin and eosin staining by microscopy; type: functional, organism-based
Procedure, shortened: (§3)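 Peptide was injected intraperitoneally. After 7 h, the peritoneal cavity was lavaged with 5 ml cold sterile saline. Cells were washed, resuspended at 1 × 10⁶/ml in heat-inactivated FCS, cytocentrifuged, and stained with Diff-Quick. Total cells and neutrophils were counted by microscopy, and neutrophil percentage was averaged over five fields ± SD. Comparison used an unpaired t test after arcsine transformation.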

Mus musculus [22] = assay: Induction of neutrophil recruitment in intraperitoneally dosed ICR mouse abdominal cavity assessed as neutrophil level after 7 hrs using hematoxylin and eosin staining by microscopy; type: functional; procedure, shortened: as §3
Staphylococcus aureus [23] = assay: Antibacterial activity against Staphylococcus aureus Cowan I infected in intraperitoneally dosed ICR mouse assessed as bacterial kill in abdomen pretreated for 7 hrs before infection using 4 X 10^5 CFU inoculum; type: functional
Procedure, shortened: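 Peptide solution (500 μl) was injected ip. After 7 h, S. aureus Cowan I (4 × 10⁵ CFU/mouse) was introduced into the abdominal cavity for 15 min. The peritoneum was lavaged with 5 ml cold sterile saline, serially diluted in PBS and plated on LB agar for 18 h. Colonies were counted against saline-control mice (unpaired Student's t test).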

[24] = system: Peritoneal macrophage cell; assay: Induction of Mig/CXCL9 mRNA expression in TGC-elicited ICR mouse peritoneal macrophage at 25 ug/ml after 2.5 to 5 hrs by RT-PCR; type: functional, cell-based
Procedure, shortened: (§4)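 Mouse peritoneal macrophages were elicited with 3 ml of 3% thioglycolate medium given intraperitoneally and collected 4 days later by lavage with cold PBS. Cells were seeded at 1 × 10⁶/ml in RPMI-1640 with 10% heat-inactivated FCS and allowed to adhere for 2 h at 37°C; nonadherent cells were then rinsed off. Cells were exposed to peptide at 25 μg/ml for 2.5, 5 or 7.5 h, with LPS at 100 ng/ml for 24 h as positive control. RT-PCR used 400 ng total RNA and 25–35 cycles, with ethidium bromide agarose gels and G3PDH primers; n = 3.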

[25] = system: Peritoneal macrophage cell; assay: Induction of Mig/CXCL9 mRNA expression in TGC-elicited ICR mouse peritoneal macrophage at 25 ug/ml after 7.5 hrs by RT-PCR; type: functional, cell-based; procedure, shortened: as §4
Mus musculus [26] = species: Mus musculus; assay: Induction of Mig/CXCL9 mRNA expression in TGC-elicited ICR mouse peritoneal macrophage at 25 ug/ml after 5 hrs by RT-PCR; type: functional; procedure, shortened: as §4

CC(C)C[C@@H](NC(=O)[C@H](N)CCCCN)C(=O)N[C@H](CCCCN)C(=O)N[C@H](CC(C)C)C(=O)N[C@H](CC(C)C)C(=O)N[C@H](CC(C)C)C(=O)N[C@H](CC(C)C)C(=O)N[C@H](CC(C)C)C(=O)N[C@H](CCCCN)C(=O)N[C@H](CC(C)C)C(=O)N[C@H](CCCCN)C(N)=O (H-[dK][dL][dK][dL][dL][dL][dL][dL][dK][dL][dK]-NH2)
Activity (Staphylococcus aureus [1]): 25% | Activity (Staphylococcus aureus [2]): 50% | Activity (Escherichia coli [3]): 100% | Activity (Escherichia coli [4]): 100% | Survival (Staphylococcus aureus [5]): 100% | Survival (Enterococcus faecalis [6]): 100% | Survival (Escherichia coli [7]): 75% | MIC (Staphylococcus aureus [8]): > 625 µg/mL | MIC (Enterococcus faecalis [9]): > 625 µg/mL | MIC (Escherichia coli [10]): > 625 µg/mL | Survival (Staphylococcus aureus [11]): 0% | Survival (Staphylococcus aureus [12]): 0% | Survival (Staphylococcus aureus [13]): 25% | Survival (Staphylococcus aureus [14]): 62.5% | Survival (Staphylococcus aureus [15]): 87.5% | Survival (Staphylococcus aureus [16]): 0% | Survival (Staphylococcus aureus [17]): 0% | Survival (Staphylococcus aureus [18]): 0% | Survival (Staphylococcus aureus [19]): 75%

H-KLKLLLKLK-NH2
Survival (Staphylococcus aureus [5]): 0% | Activity (Mus musculus [20]): inactive

H-KLKLLLLLKLK-NH2
Survival (Staphylococcus aureus [5]): 75% | Survival (Enterococcus faecalis [6]): 75% | Survival (Escherichia coli [7]): 25% | MIC (Staphylococcus aureus [8]): > 625 µg/mL | MIC (Enterococcus faecalis [9]): > 625 µg/mL | MIC (Escherichia coli [10]): > 625 µg/mL | Activity (Mus musculus [21]): Active | Activity (Mus musculus [22]): 40% | Activity (Staphylococcus aureus [23]): 75% | Activity [24]: Active | Activity [25]: inactive | Activity (Mus musculus [26]): Active | Activity (Mus musculus [20]): Active
